Reference: ChEMBL document CHEMBL1139831, “The influence of modifications in imide fragment structure on 5-HT(1A) and 5-HT(7) receptor affinity and in vivo pharmacological properties of some new 1-(m-trifluoromethylphenyl)piperazines” (Bioorg Med Chem, 2007)
pKi: −log10 of the molar value.

Assays:
D(2) dopamine receptor = D(2) dopamine receptor (Rattus norvegicus, UniProt P61169); experiment: Displacement of [3H]spiperone from dopamine D2 receptor in rat striatal membranes; format: cell membranes, Membrane
Method in brief: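 Competition binding on rat striatal membranes using [3H]-spiperone, butaclamol for nonspecific binding; filtration through GF/B filters and scintillation counting. Run at two compound concentrations, each in triplicate, and affinity expressed as estimated Ki.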

Mus musculus [1] = species: Mus musculus; conditions: Swiss Albino, 10 mg/kg
Mus musculus [2] = species: Mus musculus; conditions: Swiss Albino, 10 mg/kg; remark: listed apart in the source
Mus musculus [3] = species: Mus musculus; conditions: Swiss Albino, 10 mg/kg; remark: listed apart in the source
Mus musculus [4] = species: Mus musculus; conditions: Swiss Albino, 10 mg/kg; remark: listed apart in the source
Mus musculus [5] = species: Mus musculus; conditions: Swiss Albino, 20 mg/kg
Rattus norvegicus [6] = experiment: Effect on lower lip retraction in Wistar rat at 20 mg/kg; format: functional
Method in brief: (§1)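 Male Wistar rats (290–310 g) dosed ip in 1% Tween 80 (2 ml/kg), caged singly; lower lip retraction scored 15, 30 and 45 min after dosing as 0 (incisors not visible), 0.5 (partly) or 1 (completely visible), totals up to 3 per rat. n = 6 per group; one-way ANOVA followed by Dunnett's test.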

[7] = target: 5-hydroxytryptamine receptor 7 (Homo sapiens, UniProt P34969); experiment: Displacement of [3H]5-CT from human 5HT7 expressed in HEK293 cells; format: cell-based
Method in brief: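 HEK293 cells stably transfected with human 5-HT7(b) cDNA; membranes (10 µg protein) incubated 1 h at 37 °C in 50 mM Tris-HCl pH 7.4 with 4 mM MgCl2, 0.1 mM pargyline, 0.1% ascorbic acid, 0.5 nM [3H]-5-CT and 7–9 test concentrations in triplicate; 10 µM 5-HT defines nonspecific binding. GF/B filtration, scintillation counting; Ki via Cheng-Prusoff from ≥3 experiments.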

Mus musculus [8] = species: Mus musculus; conditions: Swiss Albino, 20 mg/kg; remark: listed apart in the source
Rattus norvegicus [9] = experiment: Effect on 8-OH-DPAT-induced lower lip retraction in Wistar rat at 10 mg/kg; format: functional
Mus musculus [10] = species: Mus musculus; conditions: Swiss Albino, 20 mg/kg; remark: listed apart in the source
Mus musculus [11] = species: Mus musculus; conditions: Swiss Albino, 20 mg/kg; remark: listed apart in the source
[12] = target: T1, 5-hydroxytryptamine receptor 1A (Rattus norvegicus, UniProt P19327); experiment: Displacement of [3H]8-OH-DPAT from 5HT1A in rat hippocampal membranes; format: cell membranes, Hippocampus, Membrane
T1 sequence (P19327 whole entry): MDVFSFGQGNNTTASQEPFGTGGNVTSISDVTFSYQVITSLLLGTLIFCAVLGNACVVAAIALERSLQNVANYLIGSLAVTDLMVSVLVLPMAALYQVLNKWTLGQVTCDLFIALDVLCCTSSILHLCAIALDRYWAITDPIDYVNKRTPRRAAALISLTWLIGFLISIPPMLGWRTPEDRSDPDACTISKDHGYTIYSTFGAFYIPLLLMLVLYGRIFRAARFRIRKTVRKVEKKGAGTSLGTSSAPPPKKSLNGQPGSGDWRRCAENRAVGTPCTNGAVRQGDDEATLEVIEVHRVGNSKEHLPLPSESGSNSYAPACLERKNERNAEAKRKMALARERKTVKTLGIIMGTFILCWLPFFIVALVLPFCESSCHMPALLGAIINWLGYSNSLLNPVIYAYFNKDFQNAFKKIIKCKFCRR
Method in brief: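 Rat hippocampal membranes, [3H]-8-OH-DPAT as radioligand, 5-HT defining nonspecific binding. 7–9 drug concentrations run in triplicate, at least three separate experiments. Filtration through GF/B filters with three ice-cold buffer washes, scintillation counting. Ki from non-linear regression of binding isotherms via Cheng-Prusoff equation.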

Rattus norvegicus [13] = experiment: Effect on 8-OH-DPAT-induced lower lip retraction in Wistar rat at 20 mg/kg; format: functional
Rattus norvegicus [14] = experiment: Effect on lower lip retraction in Wistar rat at 10 mg/kg; format: functional; method in brief: as §1
[15] = Displacement of [3H]prazosin from adrenergic alpha1 receptor in rat cortical membranes; format: cell membranes, Membrane
Method in brief: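 Rat cortical membranes with [3H]-prazosin; phentolamine defines nonspecific binding. 7–9 drug concentrations in triplicate, at least three separate experiments; stopped by GF/B filtration with three ice-cold buffer washes, bound radioactivity by liquid scintillation counting; Ki from non-linear regression and Cheng-Prusoff equation.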

Mus musculus [16] = species: Mus musculus; conditions: Swiss Albino, 20 mg/kg; remark: listed apart in the source
Mus musculus [17] = species: Mus musculus; conditions: Swiss Albino, 10 mg/kg; remark: listed apart in the source
Mus musculus [18] = experiment: Anxiolytic activity in Swiss Albino mouse assessed as number of punished crossings for 60 secs at 1.25 mg/kg administered 30 mins before the test by four-plate test; format: functional
Method in brief: (§2)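 Male Albino Swiss mice (24–28 g), compound suspended in 1% aqueous Tween 80, given ip (10 ml/kg). Mouse placed in box with four metal floor plates, 15 s exploration, then floor electrified (120 V, 0.5 s) at each plate-to-plate crossing, no new shock for 3 s. Punished crossings counted over 60 s. n = 9-10/group; one-way ANOVA then Dunnett's test.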

Mus musculus [19] = experiment: Anxiolytic activity in Swiss Albino mouse assessed as number of punished crossings for 60 secs at 5 mg/kg administered 30 mins before the test by four-plate test; format: functional
Method in brief: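 Male Albino Swiss mice dosed ip (1% aqueous Tween 80, 10 ml/kg) 30 min beforehand. Opaque box floored with four metal plates; 15 s free exploration, then each plate-to-plate crossing triggers a 0.5 s, 120 V floor shock, with no new shock for 3 s if running continues. Punished crossings counted over 60 s; n = 9-10, ANOVA plus Dunnett's test.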

Mus musculus [20] = experiment: Anxiolytic activity in Swiss Albino mouse assessed as number of punished crossings for 60 secs at 2.5 mg/kg administered 30 mins before the test by four-plate test; format: functional; method in brief: as §2
Mus musculus [21] = experiment: Antidepressant activity in Swiss Albino mouse assessed as immobility time during final 4 mins of 6 mins session at 5 mg/kg administered 30 mins before the test by forced-swimming test; format: functional
Method in brief: (§3)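 Male Albino Swiss mice (24–28 g), compound given ip in 1% aqueous Tween 80 (10 ml/kg), 30 min before test. Mouse placed singly in glass cylinder (25 cm high, 10 cm diameter) holding 6 cm water at 23–25 °C for 6 min; immobility (floating, only small head-keeping movements) timed over last 4 min. n = 9-10 per group; one-way ANOVA then Dunnett's test.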

Mus musculus [22] = experiment: Antidepressant activity in Swiss Albino mouse assessed as immobility time during final 4 mins of 6 mins session at 10 mg/kg administered 30 mins before the test by forced-swimming test; format: functional; method in brief: as §3
Mus musculus [23] = experiment: Effect on locomotor activity in Swiss Albino mouse assessed as number of crossings in 6 mins at 5 mg/kg administered 30 mins before the test; format: functional
Method in brief: (§4)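 Male Albino Swiss mice (24–28 g) given compound ip (suspension in 1% aqueous Tween 80, 10 ml/kg). Animals housed singly in plastic cages in a multichannel photobeam activity monitor. Ambulation crossings counted over first 6 min and over 30-min session. n = 9-10/group; one-way ANOVA then Dunnett's test.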

Mus musculus [24] = experiment: Effect on locomotor activity in Swiss Albino mouse assessed as number of crossings in 30 mins at 5 mg/kg administered 30 mins before the test; format: functional
Method in brief: (§5)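 Male Albino Swiss mice given compound ip (1% Tween 80, 10 ml/kg) 30 min before placement singly in plastic cages in a multichannel photobeam activity monitor; ambulation crossings counted over the first 6 min and over a 30 min session. n = 9-10 per group; ANOVA then Dunnett's test.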

Mus musculus [25] = experiment: Anxiolytic activity in Swiss Albino mouse assessed as number of punished crossings for 60 secs at 10 mg/kg administered 30 mins before the test by four-plate test; format: functional; method in brief: as §2
Mus musculus [26] = experiment: Effect on locomotor activity in Swiss Albino mouse assessed as number of crossings in 30 mins at 10 mg/kg administered 30 mins before the test; format: functional; method in brief: as §5
Mus musculus [27] = experiment: Effect on locomotor activity in Swiss Albino mouse assessed as number of crossings in 6 mins at 10 mg/kg administered 30 mins before the test; format: functional; method in brief: as §4
Rattus norvegicus [28] = experiment: Effect on 8-OH-DPAT-induced lower lip retraction in Wistar rat at 0.1 mg/kg; format: functional
Rattus norvegicus [29] = experiment: Effect on lower lip retraction in Wistar rat at 0.1 mg/kg; format: functional; method in brief: as §1

Sequence of 5-hydroxytryptamine receptor 7 (P34969 whole entry): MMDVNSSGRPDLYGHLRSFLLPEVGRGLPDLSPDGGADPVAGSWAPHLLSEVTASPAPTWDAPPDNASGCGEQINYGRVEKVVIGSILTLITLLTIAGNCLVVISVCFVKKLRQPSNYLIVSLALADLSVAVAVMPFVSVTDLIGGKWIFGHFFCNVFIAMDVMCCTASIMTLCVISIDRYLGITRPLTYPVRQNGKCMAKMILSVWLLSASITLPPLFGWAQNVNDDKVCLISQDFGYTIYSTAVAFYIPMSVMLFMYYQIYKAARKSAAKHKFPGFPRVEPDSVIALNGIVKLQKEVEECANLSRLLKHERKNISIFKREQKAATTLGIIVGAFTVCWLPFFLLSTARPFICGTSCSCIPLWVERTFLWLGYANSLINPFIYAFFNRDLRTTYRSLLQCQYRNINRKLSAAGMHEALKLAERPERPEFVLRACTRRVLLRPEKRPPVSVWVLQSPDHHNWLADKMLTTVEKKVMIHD
Sequence of D(2) dopamine receptor (P61169 whole entry): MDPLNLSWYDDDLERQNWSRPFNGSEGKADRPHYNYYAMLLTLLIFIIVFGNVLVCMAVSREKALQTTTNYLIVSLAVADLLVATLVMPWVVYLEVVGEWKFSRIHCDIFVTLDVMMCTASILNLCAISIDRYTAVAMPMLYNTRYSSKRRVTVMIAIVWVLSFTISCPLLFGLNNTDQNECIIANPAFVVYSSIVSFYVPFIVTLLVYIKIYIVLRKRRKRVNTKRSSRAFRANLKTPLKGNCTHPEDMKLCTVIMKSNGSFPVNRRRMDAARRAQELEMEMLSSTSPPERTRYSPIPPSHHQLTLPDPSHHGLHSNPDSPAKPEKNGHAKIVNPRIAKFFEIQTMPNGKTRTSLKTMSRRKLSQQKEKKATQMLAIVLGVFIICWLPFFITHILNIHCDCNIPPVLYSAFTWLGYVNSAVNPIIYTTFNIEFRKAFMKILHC

O=C1C2CC=CCC2C(=O)N1CCCCN1CCN(c2cccc(C(F)(F)F)c2)CC1 (cis isomer)
pKi (D(2) dopamine receptor): 5.57
deltaT (Mus musculus [1]): -0.6 °C
deltaT (Mus musculus [2]): -0.9 °C
deltaT (Mus musculus [3]): -0.3 °C
deltaT (Mus musculus [4]): -0.6 °C
deltaT (Mus musculus [5]): -1.5 °C
Activity (Rattus norvegicus [6]): 1.8
pKi [7]: 7.51
deltaT (Mus musculus [8]): -1.2 °C
Activity (Rattus norvegicus [9]): 1.9
deltaT (Mus musculus [10]): -1.3 °C
deltaT (Mus musculus [11]): -1.5 °C
pKi [12]: 7.47
Activity (Rattus norvegicus [13]): 0.5
Activity (Rattus norvegicus [14]): 1.4
pKi [15]: 7.14
deltaT (Mus musculus [16]): -1.6 °C
deltaT (Mus musculus [17]): -0.2 °C

CN1C(=O)CN=C(c2ccccc2)c2cc(Cl)ccc21 [DIAZEPAM]
Activity (Mus musculus [18]): 5.5
Activity (Mus musculus [19]): 6.7
Activity (Mus musculus [20]): 6.8

CC1(C)CC(=O)N(CCCCN2CCN(c3cccc(C(F)(F)F)c3)CC2)C(=O)C1
Activity (Mus musculus [21]): 157.7 s
Activity (Mus musculus [22]): 112.1 s
Activity (Mus musculus [23]): 121.7
Activity (Mus musculus [24]): 730.8
Activity (Mus musculus [25]): 7.6
Activity (Mus musculus [26]): 265.1
Activity (Mus musculus [19]): 6.9
pKi [7]: 7.34
Activity (Mus musculus [27]): 23
pKi [15]: 6.90
Activity (Mus musculus [20]): 5.3

COc1ccccc1N1CCN(CCN(C(=O)C2CCCCC2)c2ccccn2)CC1 [WAY-100,635]
Activity (Rattus norvegicus [28]): 0.2
Activity (Rattus norvegicus [29]): 0
